Peptide text beside a SMILES is read from it. * marks the point of attachment. Cbz = O=C(OCc1ccccc1)*
Key:
[1] = system: RS4;11 cell line; assay: Cell cycle arrest by flow cytometry; type: cell-based, human; settings: RS4;11, 24 h
In short: (§1)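 Cell cycle was read by propidium iodide staining and flow cytometry after 24 h exposure to the test compound at the indicated concentrations. RS4;11 or MOLM-13 cells were cultured in RPMI 1640 with 10% FBS and 1% penicillin–streptomycin at 37 °C, 5% CO₂, and used within three months of thawing.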

[2] = system: c-Myc; assay: Western blotting of c-Myc level in RS4; type: cell-based, human; settings: RS4;11 cells, 24 h treatment, Western blot
In short: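 RS4;11 cells (2 × 10⁶/well) were exposed for 24 h to the test compound at the indicated concentrations. Cells were lysed in RIPA buffer with protease inhibitors. Lysate (20 μg per lane) was separated by SDS–PAGE, transferred to PVDF, and immunoblotted for c-Myc, with GAPDH as the loading control.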

[3] = system: BRD2, BRD3, and BRD4; assay: FP-based competitive binding assays, BET proteins overall; settings: binding to BRD2, BRD3, BRD4
[4] = system: MOLM-13 cell line; assay: Cell cycle arrest by flow cytometry; type: cell-based, human; settings: MOLM-13, 24 h
In short: as §1

[5] = system: BRD2, BRD3, and BRD4 proteins; assay: Western blotting of BET protein levels in RS4; type: cell-based, human; settings: RS4;11 cells; for Effect of pretreatment on degradation of BRD2, BRD3, and BRD4 induced by 23: 2 h pretreatment, then 3 h treatment with 23 at 1 nM
[6] = system: MOLM-13 cell line; assay: Apoptosis induction by flow cytometry; type: cell-based, human; settings: MOLM-13, 24 h treatment
In short: (§2)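 RS4;11 or MOLM-13 cells were grown in RPMI 1640 with 10% FBS and 1% penicillin–streptomycin at 37 °C, 5% CO₂, and used within three months of thawing. Cells were treated with the test compound at the indicated concentrations for 24 h. They were then stained with annexin V and propidium iodide and analysed by flow cytometry.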

[7] = system: RS4;11 cell line; assay: Apoptosis induction by flow cytometry; type: cell-based, human; settings: RS4;11, 24 h treatment
In short: as §2

[8] = system: RS4;11 acute leukemia cell line; assay: Cell growth inhibition; type: cell-based, human; settings: for times less potent than 23 in cell growth inhibition: comparator 23
[9] = target: BRD4 (Homo sapiens, UniProt O60885); assay: Western blotting of BRD4 protein level in RS4; type: cell-based; settings: RS4;11 cells, 3 h treatment, Western blot
In short: (§3)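 RS4;11 cells (2 × 10⁶/well) were treated with the test compound at the indicated concentrations for 3 h or 24 h. Cells were lysed in RIPA buffer with protease inhibitors. Lysate (20 μg per lane) was separated by SDS–PAGE, blotted onto PVDF, and probed with BRD2, BRD3 and BRD4 antibodies, with GAPDH as the loading control.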

[10] = target: BRD3 (Homo sapiens, UniProt Q15059); assay: Western blotting of BRD3 protein level in RS4; type: cell-based; settings: RS4;11 cells, 3 h treatment, Western blot
In short: as §3

[11] = target: BRD2 (Homo sapiens, UniProt P25440); assay: Western blotting of BRD2 protein level in RS4; type: cell-based; settings: RS4;11 cells, 3 h treatment, Western blot
In short: as §3

[12] = system: MOLM-13 acute leukemia cell line; assay: Cell growth inhibition; type: cell-based, human; settings: MOLM13; comparator 23

BRD2, sequence (P25440 whole entry): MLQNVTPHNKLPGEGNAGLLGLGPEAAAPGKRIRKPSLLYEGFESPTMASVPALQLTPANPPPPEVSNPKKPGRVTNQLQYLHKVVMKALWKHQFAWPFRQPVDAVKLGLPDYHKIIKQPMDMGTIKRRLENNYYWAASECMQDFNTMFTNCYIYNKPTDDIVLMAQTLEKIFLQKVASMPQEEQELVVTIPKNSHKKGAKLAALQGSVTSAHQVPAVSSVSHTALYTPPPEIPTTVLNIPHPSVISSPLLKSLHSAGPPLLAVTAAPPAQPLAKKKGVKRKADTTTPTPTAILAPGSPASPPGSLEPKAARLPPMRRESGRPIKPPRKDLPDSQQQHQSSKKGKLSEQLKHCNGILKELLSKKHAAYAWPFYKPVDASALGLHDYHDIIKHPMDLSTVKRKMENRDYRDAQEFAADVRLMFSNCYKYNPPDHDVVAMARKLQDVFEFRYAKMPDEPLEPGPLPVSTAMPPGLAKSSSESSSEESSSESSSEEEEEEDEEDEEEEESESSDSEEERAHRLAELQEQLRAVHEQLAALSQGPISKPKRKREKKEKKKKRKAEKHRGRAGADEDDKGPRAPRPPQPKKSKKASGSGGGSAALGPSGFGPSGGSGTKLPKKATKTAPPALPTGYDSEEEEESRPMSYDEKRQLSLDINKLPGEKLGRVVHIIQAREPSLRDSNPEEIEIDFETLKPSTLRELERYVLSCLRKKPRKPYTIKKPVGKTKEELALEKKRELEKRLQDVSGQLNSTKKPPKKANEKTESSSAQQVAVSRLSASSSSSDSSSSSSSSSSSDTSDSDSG
BRD3, sequence (Q15059 whole entry): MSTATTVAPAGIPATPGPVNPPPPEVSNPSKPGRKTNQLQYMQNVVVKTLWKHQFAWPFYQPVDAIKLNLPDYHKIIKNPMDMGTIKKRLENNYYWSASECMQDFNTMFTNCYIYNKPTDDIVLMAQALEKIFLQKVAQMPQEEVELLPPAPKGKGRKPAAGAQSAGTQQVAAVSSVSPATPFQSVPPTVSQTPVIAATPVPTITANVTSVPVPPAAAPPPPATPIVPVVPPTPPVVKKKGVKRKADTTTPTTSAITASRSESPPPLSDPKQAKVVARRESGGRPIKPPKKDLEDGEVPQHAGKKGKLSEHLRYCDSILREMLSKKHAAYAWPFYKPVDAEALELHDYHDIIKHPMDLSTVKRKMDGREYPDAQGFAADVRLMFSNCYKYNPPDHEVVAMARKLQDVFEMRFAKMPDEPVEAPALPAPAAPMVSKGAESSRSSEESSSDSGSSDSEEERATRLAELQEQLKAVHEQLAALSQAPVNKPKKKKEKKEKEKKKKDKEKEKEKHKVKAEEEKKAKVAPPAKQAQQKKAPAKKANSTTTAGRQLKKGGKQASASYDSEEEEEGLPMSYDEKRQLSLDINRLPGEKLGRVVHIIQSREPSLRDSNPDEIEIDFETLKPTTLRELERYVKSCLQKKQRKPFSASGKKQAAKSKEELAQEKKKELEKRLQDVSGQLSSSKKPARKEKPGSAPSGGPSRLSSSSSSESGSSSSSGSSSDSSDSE

CCn1nc(C2CC2)cc1Nc1nc(C(=O)NC)nc2[nH]c3cc(-c4c(C)noc4C)c(OC)cc3c12 [Compound 8, 4-((3-Cyclopropyl-1-ethyl-1H-pyrazol-5-yl)amino)-7-(3,5-dimethylisoxazol-4-yl)-6-methoxy-N-methyl-9H-pyrimido[4,5-b]indole-2-carboxamide]
Concentration effective in inducing cell cycle arrest [1]: 30 nM
Concentration effectively down-regulating the level of c-Myc [2]: 300 to 1000 nM
times more potent than 1 or 2 in binding ([3]; comparator 1 or 2): > 10 times
Concentration effective in inducing cell cycle arrest [4]: 30 to 100 nM
Effect of pretreatment on degradation of BRD2, BRD3, and BRD4 induced by 23 [5]: effectively blocks
Effect on the level of BRD2–4 proteins ([5]; 3 h, at both 100 and 300 nM): fails to decrease
Effect on the level of BRD2–4 proteins ([5]; 24 h, all concentrations tested (30–1000 nM)): no effect
Concentration inducing robust apoptosis [6]: > 300 nM
Concentration inducing robust apoptosis [7]: > 300 nM

CCn1nc(C2CC2)cc1Nc1nc(C(=O)NCCCCNC(=O)COc2cccc3c2C(=O)N(C2CCC(=O)NC2=O)C3=O)nc2[nH]c3cc(-c4c(C)noc4C)c(OC)cc3c12 (stereo not shown) [Compound 9, 4-((3-Cyclopropyl-1-ethyl-1H-pyrazol-5-yl)amino)-7-(3,5-dimethylisoxazol-4-yl)-N-(4-(2-((2-(2,6-dioxopiperidin-3-yl)-1,3-dioxoisoindolin-4-yl)oxy)acetamido)butyl)-6-methoxy-9H-pyrimido[4,5-b]indole-2-carboxamide]
Lowest concentrations effective in decreasing the level of BRD2, BRD3, and BRD4 proteins ([5]; 3 h treatment, Western blot): 3 to 10 nM
times more potent than 8 in cell growth inhibition ([8]; comparator 8): 6 times

CCn1nc(C2CC2)cc1Nc1nc(C(=O)NCCCCCCc2cccc3c2CN(C2CCC(=O)NC2=O)C3=O)nc2[nH]c3cc(-c4c(C)noc4C)c(OC)cc3c12 (stereo not shown) [Compound 21, 4-((3-Cyclopropyl-1-ethyl-1H-pyrazol-5-yl)amino)-7-(3,5-dimethylisoxazol-4-yl)-N-(6-(2-(2,6-dioxopiperidin-3-yl)-1-oxoisoindolin-4-yl)hexyl)-6-methoxy-9H-pyrimido[4,5-b]indole-2-carboxamide]
Lowest concentration effective in decreasing the level of BRD4 protein [9]: 0.3 nM
Lowest concentration effective in decreasing the level of BRD3 protein [10]: 0.1 nM
Lowest concentration effective in decreasing the level of BRD2 protein [11]: 0.3 nM

CCn1nc(C2CC2)cc1Nc1nc(C(=O)NCCOCCCc2cccc3c2CN(C2CCC(=O)NC2=O)C3=O)nc2[nH]c3cc(-c4c(C)noc4C)c(OC)cc3c12 (stereo not shown) [Compound 22, 4-((3-Cyclopropyl-1-ethyl-1H-pyrazol-5-yl)amino)-7-(3,5-dimethylisoxazol-4-yl)-N-(2-(3-(2-(2,6-dioxopiperidin-3-yl)-1-oxoisoindolin-4-yl)propoxy)ethyl)-6-methoxy-9H-pyrimido[4,5-b]indole-2-carboxamide]
times less potent than 19 in cell growth inhibition ([8]; comparator 19): 2 times

CCn1nc(C2CC2)cc1Nc1nc(C(=O)NCCCCc2cccc3c2CN(C2CCC(=O)NC2=O)C3=O)nc2[nH]c3cc(-c4c(C)noc4C)c(OC)cc3c12 (stereo not shown) [Compound 24, 4-((3-Cyclopropyl-1-ethyl-1H-pyrazol-5-yl)amino)-7-(3,5-dimethylisoxazol-4-yl)-N-(4-(2-(2,6-dioxopiperidin-3-yl)-1-oxoisoindolin-4-yl)butyl)-6-methoxy-9H-pyrimido[4,5-b]indole-2-carboxamide]
Lowest concentration effective in decreasing the level of BRD4 protein [9]: 3 nM
Lowest concentration effective in decreasing the level of BRD3 protein [10]: 1 nM
times less potent than 23 in cell growth inhibition [8]: 19 times
Lowest concentration effective in decreasing the level of BRD2 protein [11]: 3 nM

CCn1nc(C2CC2)cc1Nc1nc(C(=O)NCCCc2cccc3c2CN(C2CCC(=O)NC2=O)C3=O)nc2[nH]c3cc(-c4c(C)noc4C)c(OC)cc3c12 (stereo not shown) [Compound 25, 4-((3-Cyclopropyl-1-ethyl-1H-pyrazol-5-yl)amino)-7-(3,5-dimethylisoxazol-4-yl)-N-(3-(2-(2,6-dioxopiperidin-3-yl)-1-oxoisoindolin-4-yl)propyl)-6-methoxy-9H-pyrimido[4,5-b]indole-2-carboxamide]
Lowest concentration effective in decreasing the level of BRD4 protein [9]: 10 nM
Lowest concentration effective in decreasing the level of BRD3 protein [10]: 10 nM
times less potent than 23 in cell growth inhibition [8]: 188 times
Lowest concentration effective in decreasing the level of BRD2 protein [11]: less potent and effective

CCn1nc(C2CC2)cc1Nc1nc(C(=O)NCCCCCc2cccc3c2CN(C2CCC(=O)N(C)C2=O)C3=O)nc2[nH]c3cc(-c4c(C)noc4C)c(OC)cc3c12 (stereo not shown) [Compound 26, 4-((3-Cyclopropyl-1-ethyl-1H-pyrazol-5-yl)amino)-7-(3,5-dimethylisoxazol-4-yl)-6-methoxy-N-(5-(2-(1-methyl-2,6-dioxopiperidin-3-yl)-1-oxoisoindolin-4-yl)pentyl)-9H-pyrimido[4,5-b]indole-2-carboxamide]
Effect on the level of BRD2, BRD3, and BRD4 proteins ([5]; 3 h treatment, Western blot): fails to induce degradation
times less potent than 23 in cell growth inhibition [8]: > 600 times

COc1cc2c(cc1-c1c(C)noc1C)[nH]c1nc(C(=O)NCCCCCc3cccc4c3CN(C3CCC(=O)NC3=O)C4=O)ncc12 (stereo not shown) [Compound 27, 7-(3,5-Dimethylisoxazol-4-yl)-N-(5-(2-(2,6-dioxopiperidin-3-yl)-1-oxoisoindolin-4-yl)pentyl)-6-methoxy-9H-pyrimido[4,5-b]indole-2-carboxamide]
times less potent than 23 in cell growth inhibition [8]: > 10 000 times
times less potent than 23 in cell growth inhibition [12]: > 400 times

CNC(=O)c1ncc2c(n1)[nH]c1cc(-c3c(C)noc3C)c(OC)cc12 [Compound 28, 7-(3,5-Dimethylisoxazol-4-yl)-6-methoxy-N-methyl-9H-pyrimido[4,5-b]indole-2-carboxamide]
times less potent than 8 in binding affinity ([3]; comparator 8): > 100 times

CC(C)C[C@@H](C=O)NC(=O)[C@H](CC(C)C)NC(=O)[C@H](CC(C)C)NC(=O)OCc1ccccc1 [MG-132, reference compound] (Cbz-Leu-Leu-Leu-aldehyde)
Effect of pretreatment on degradation of BRD2, BRD3, and BRD4 induced by 23 [5]: completely block

NS(=O)(=O)OC[C@@H]1C[C@@H](n2ccc3c(N[C@H]4CCc5ccccc54)ncnc32)C[C@@H]1O [MLN4924, reference compound]
Effect of pretreatment on degradation of BRD2, BRD3, and BRD4 induced by 23 [5]: completely block

Nc1cccc2c1CN(C1CCC(=O)NC1=O)C2=O (stereo not shown) [lenalidomide, reference compound]
Effect of pretreatment on degradation of BRD2, BRD3, and BRD4 induced by 23 [5]: effectively blocks

Reference: article PMC5788414 (Journal of Medicinal Chemistry, 2017)
